Only some compounds are listed: those with a hit (about 3.4% of all), similar ones and a draw of the others.
APOBEC3A inh = inhibitors of human APOBEC3A DNA deaminase. hit rate 0.41% among 330,000. P31941. inhibition, % at 20 µM. recombinant A3A, FAM/TAMRA ssDNA deamination fluorescence;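 active = at least 40% inhibition at 20 µM here, with at most 30% in a related deaminase screen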;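 note: plate controls were A3A with DMSO for no effect and wells lacking A3A enzyme for full effect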
Target sequence (P31941 whole entry, looked up): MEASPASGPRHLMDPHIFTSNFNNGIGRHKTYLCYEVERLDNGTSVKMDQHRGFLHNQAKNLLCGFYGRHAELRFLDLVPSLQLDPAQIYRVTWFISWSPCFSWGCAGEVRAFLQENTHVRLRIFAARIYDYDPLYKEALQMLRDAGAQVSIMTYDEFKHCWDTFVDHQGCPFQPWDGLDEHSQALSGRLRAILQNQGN
UCH37 DUB inh = blocks the human deubiquitinase UCH37. Q9Y5K5. purified proteasome/UCH37, Ub-AMC cleavage fluorescence. inhibition, % (test concentration not listed). hit rate 0.33% among 330,000;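 active = mean inhibition over replicate wells above about 20%, limit read from the data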;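 note: 0% = compound-free wells with enzyme and 100% = wells lacking proteasome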
Target sequence (Q9Y5K5 whole entry, looked up): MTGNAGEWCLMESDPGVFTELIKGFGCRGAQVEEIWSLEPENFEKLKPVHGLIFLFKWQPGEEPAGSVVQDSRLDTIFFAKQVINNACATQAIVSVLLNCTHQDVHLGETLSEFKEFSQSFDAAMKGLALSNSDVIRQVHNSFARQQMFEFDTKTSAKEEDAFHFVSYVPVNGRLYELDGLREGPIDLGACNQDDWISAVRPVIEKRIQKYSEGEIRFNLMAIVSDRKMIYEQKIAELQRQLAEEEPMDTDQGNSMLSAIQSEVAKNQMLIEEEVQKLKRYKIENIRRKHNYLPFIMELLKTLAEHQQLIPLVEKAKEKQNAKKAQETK
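Schedule: 30 min plus 25 min, room temperature / Material: human UCH37 within purified proteasomes / Technique: AMC fluorescence intensity at 355/460 nm / Buffer or medium: pH 7.4 Tris-HCl (50 mM) with ovalbumin, ATP-MgCl2, DTT / Controls: wells without proteasome as full block, compound-free enzyme plus substrate as uninhibited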
PolyA inh = yeast polyadenylation inhibition; S. cerevisiae SKY197-pL101 polyadenylation reporter, beta-gal luminescence; efflux-impaired pdr1/pdr3 knockout yeast; score 100 = 6 SD above DMSO; activity score, % at 12 µM; hit rate 0.02% among 300,000; AID 1875;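 active = lowest replicate activity score at least 50, where 100 means six control SD above control mean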;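 note: yeast exposed to compound for 9 h at 30 °C; higher score means more reporter readthrough which indicates perturbed polyadenylation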
APOBEC3G inh = blocks human APOBEC3G single-stranded DNA deamination | recombinant A3G, ssDNA deamination FAM/TAMRA fluorescence | hit rate 0.28% among 330,000 | Q9HC16 | inhibition, % at 20 µM;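 active = inhibition of at least 40% at 20 µM, with no more than 30% in the related APOBEC3A deaminase screen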;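 note: plate controls were DMSO wells with A3G for no effect and wells lacking A3G enzyme for full effect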
Arrestin-AP2 inh = blocks beta-arrestin peptide binding to AP2 adaptin | FITC-arrestin peptide / GST-AP2 beads, flow cytometry; AP2 beta2 appendage carries R879A mutation | inhibition, % at 10 µM | hit rate 0.31% among 340,000;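 active = inhibition above a set limit, near 3 SD of compounds lacking own fluorescence, cut at about 54% in these data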;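 note: plate controls were DMSO wells for no effect and 5 µM unlabelled arrestin peptide for full effect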
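Assay system: GST-AP2 R879A bound to glutathione beads, E. coli-expressed; Medium: PBS with 0.05% Tween 20 and 0.1% BSA; Also added: fluorescein-tagged arrestin peptide at 50 nM final; Timing: 12 min plus 1 h, RT; Measured by: flow cytometry, FL1 (488/535 nm); Evaluation: percent drop in bead-associated FITC signal.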
AHR act = human AHR activation. P35869. AHR-responsive luciferase reporter cells, luminescence. hit rate 2.5% among 320,000. activation, % at 5 µM; in the data active = activation above about 47%;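 note: 0% = vehicle wells and 100% = reference agonist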
An asterisk follows results filed as active; i = inactive; ? = inconclusive; nt = no result given.

SMILES | APOBEC3A inh | UCH37 DUB inh | PolyA inh | APOBEC3G inh | Arrestin-AP2 inh | AHR act
O=C(/C=C/c1ccccc1O)c1ccc(Cl)cc1 | -1 | 7 | -33 | -8 | 2 | 66*
Cc1ccc(NC(=S)NN=Cc2ccc([N+](=O)[O-])s2)cc1 | nt | 8 | nt | nt | nt | nt
COc1ccc2nc(NC(=O)Nc3ccccc3OC)sc2c1 | 1 | 1 | -24 | -4 | -17 | 2
O=C(Nc1ccc2c(c1)OCO2)Oc1ccccc1 | 0 | 0 | 4 | 12 | 13 | 88*
Cc1cccn2c(=O)c3cc(C(=O)NC4CCCCC4)c(=N)n(CCN4CCOCC4)c3nc12 | 2 | -81 | ? | -3 | 42 | -1
O=C(Cc1c[nH]c2ccccc12)N1CCc2ccccc21 | 2 | 1 | -29 | 2 | 2 | 75*
CC1=C(C)C(=NOC(=O)c2cccc([N+](=O)[O-])c2)C=CC1=O | nt | 3 | nt | nt | nt | nt
Cn1ccsc1=NC(=O)c1ccccc1OC(F)F | 29 | 1 | 2 | 1 | 0 | 71*
CCOc1ccc(NC(=S)Nc2ccc3nsnc3c2)cc1 | -4 | 14 | -12 | -4 | -2 | 51*
CCOC(=O)c1ccc2c(c1)[nH]c(=S)n2CC | -3 | 2 | 0 | -6 | 0 | 7
CN(C)c1ccc(/C=C/C=NNc2nc(N3CCOCC3)nc(N3CCOCC3)n2)cc1 | nt | -53 | nt | nt | nt | nt
COc1ccc(C)cc1NC(=O)C(OC(=O)c1ccc([N+](=O)[O-])o1)c1ccccc1 (configuration not stated) | -4 | 2 | -11 | -10 | 7 | 47*
CCc1noc(N)c1C(=O)Nc1ccc(Cl)cc1 | -1 | nt | 15 | -3 | 13 | 76*
CCOC(=O)c1[nH]c2ccccc2c1NC(=O)C(C)(C)C | -6 | -26 | -7 | -8 | -2 | 3
Clc1ccc(C2NCCc3sccc32)cc1 (configuration not stated) | -3 | 2 | 4 | 1 | 12 | 14
O=C(NNc1nc2c(F)cccc2s1)c1cc(=O)c2ccccc2o1 | -1 | nt | 2 | -1 | -3 | 80*
CC1SC(=NN=Cc2ccco2)N(Cc2ccc(F)cc2)C1=O (configuration not stated) | nt | 5 | nt | nt | nt | nt
CC(=NNc1ccccn1)c1ccc(OC(F)F)cc1 | nt | 1 | nt | nt | nt | nt
S=C(NN=Cc1ccccc1)N1CCOCC1 | nt | 6 | nt | nt | nt | nt
CC(CC(=O)Nc1cccc(Cl)c1Cl)=NNC(=O)c1ccccc1Br | nt | 1 | nt | nt | nt | nt
O=C(NN=Cc1cc(Br)c(Br)o1)c1cccnc1 | nt | 14 | nt | nt | nt | nt
CC(C)(C)c1cc[n+](-c2[nH]c(=O)sc2C=N/N=C(\[O-])c2cccnc2)cc1 | nt | 21* | nt | nt | nt | nt
CCn1c(O)c(N=NC(=O)CNc2ccc(C)cc2)c2ccccc21 | -4 | 3 | -10 | -9 | -2 | 67*
O=C1Nc2ccccc2/C1=C/c1ccccc1Cl | -1 | 5 | 14 | -3 | -1 | 59*
COc1ccc([N+](=O)[O-])cc1NC(=O)CC1SC(=Nc2cccc(C)c2C)N(N=Cc2cccc(OC)c2OC)C1=O (configuration not stated) | nt | 4 | nt | nt | nt | nt
SMILES | APOBEC3A inh | UCH37 DUB inh | PolyA inh | APOBEC3G inh | Arrestin-AP2 inh | AHR act
c1ccc2c(c1)nc(N1CCOCC1)c1c3ccccc3[nH]c21 | -2 | -21 | -34 | -4 | 5 | 95*
Fc1ccc(NC(=S)Nc2cccc3ccccc23)cc1 | -6 | 0 | 12 | -2 | 14 | 50*
COCCn1c(SCC(=O)N2CCCCCC2)nc2c([nH]c3ccccc32)c1=O | -2 | -9 | -8 | -10 | -13 | 38
COc1ccc(C=NNC(=O)c2cccc([N+](=O)[O-])c2)cc1OS(=O)(=O)c1ccc(C)cc1 | nt | 5 | nt | nt | nt | nt
CC(/C=C/c1ccccc1)=NNc1nc2c(c(=O)[nH]c(=O)n2C)n1CCO | nt | 9 | nt | nt | nt | nt
COc1cc(C=NNC(=O)c2ccc(-c3ccccc3)cc2)cc(OC)c1OC(C)=O | nt | -14 | nt | nt | nt | nt
O=c1[nH]c2ccccc2nc1/C=C/c1ccc(F)cc1 | 0 | -51 | 1 | -3 | 0 | 74*
Clc1ccccc1-c1nnc(-c2ccccc2Cl)o1 | 0 | 2 | -14 | 1 | 2 | 18
Cn1c(=O)cc(SCC(=O)N2CCN(c3ccccc3)CC2)c2ccccc21 | 4 | 1 | -10 | 2 | -12 | 30
O=C(CSc1ccc2nnc(-c3ccccn3)n2n1)Nc1nccs1 | -1 | 7 | -4 | -2 | 17 | 55*
Cc1cc(C)nc(-n2nc(C)c(C3(O)C(=O)Nc4ccccc43)c2N)n1 (configuration not stated) | -1 | 5 | 1 | -2 | 4 | 56*
CSc1nncc(C(C)=NNc2cccc(C)c2)n1 | nt | 4 | nt | nt | nt | nt
COc1cc(/C=N\Nc2nc3ccccc3[nH]2)cc(OC)c1OC | -5 | nt | 10 | -8 | 23 | 50*
O=C(NN=C1c2ccccc2-c2ccccc21)c1cccc(Br)c1 | -11 | 2 | -3 | -5 | -3 | 56*
CCCCCOc1ccc(Br)cc1/C(C)=N/NC1=NCCN1 | 2 | nt | 7 | -3 | -7 | 62*
COc1ccc(C=Nn2c(=O)[nH]c3c([nH]c4ccc(Br)cc43)c2=O)cc1CN1CCOCC1 | nt | -1 | nt | nt | nt | nt
O=S(=O)(c1ccc(C2CCCCC2)cc1)N1CCN(c2ncccn2)CC1 | -2 | 2 | 9 | 0 | 5 | -2
Cc1nc2ccc(S(=O)(=O)Nc3cc(-c4nc5cccnc5s4)ccc3C)cc2s1 | 1 | 1 | 14 | 1 | -6 | 53*
O=C(N/N=C/c1cccs1)c1c[nH]c2ccccc12 | 0 | nt | 8 | -5 | 0 | 154*
Cc1ccc2cn[nH]c2c1NC(=S)NC(=O)c1ccccc1 | -1 | 2 | 11 | -8 | 0 | 14
CCC(C(=O)Oc1c(C(C)C)cccc1C(C)C)c1ccccc1 (configuration not stated) | -1 | 33* | nt | -8 | 2 | -3
O=C(NC(=S)Nc1ccccc1N1CCN(C(=O)c2ccccc2)CC1)c1ccccc1F | -4 | 5 | 4 | -6 | 2 | 2
COC(=O)N/N=C\c1ccc(OC/C=C/c2ccccc2)c(OC)c1 | 3 | nt | -1 | 8 | 6 | 51*
COc1ccc(C2=C(N)c3ccccc3C2=O)cc1 | -1 | 3 | 23 | 1 | 8 | 4
O=C(NCc1ccco1)C1CC(=O)N(c2cccc(Cl)c2)C1 (configuration not stated) | -3 | 3 | -4 | -3 | -2 | 2
SMILES | APOBEC3A inh | UCH37 DUB inh | PolyA inh | APOBEC3G inh | Arrestin-AP2 inh | AHR act
COc1cc2c(cc1OC)-c1c(OC)c(OC)cc3ccnc(c13)C2=O | 12 | nt | 8 | 28 | 5 | 48*
Oc1ccc(Br)cc1-c1cc(-c2ccccc2)n[nH]1 | 0 | 2 | -33 | -1 | 2 | 61*
Oc1cc2ccccc2cc1-c1n[nH]c(=S)n1Cc1ccco1 | -2 | -15 | 2 | -1 | 0 | 3
O=C1Nc2ccc(Br)cc2C1Cc1ccccc1F (configuration not stated) | 1 | 0 | 16 | -7 | -8 | 57*
O=[N+]([O-])c1ccc(N2CCCCC2)s1 | -2 | 20* | -16 | -4 | -7 | 0
CC(=O)N1CCN(c2ccc(S(=O)(=O)N3CCCCC3)cn2)CC1 | -1 | 0 | -2 | -14 | 5 | -3
CCC(=O)Nc1ccc(C(=O)CSc2nc3ccccc3cc2CC)cc1 | -2 | 5 | nt | -8 | -7 | 51*
Cn1c(=O)c(C(=O)NNC(=O)c2ccccc2Cl)c(O)c2ccccc21 | -1 | -2 | 88* | -9 | 24 | 36
O=C(NCCCn1ccnc1)c1noc2c1CCCC2 | 3 | 3 | 14 | -1 | 2 | 48*

Source: PubChem (several laboratories)
